hiPSC survival = hiPSC single-cell survival enhancement | survival enhancement, % at 20 µM | AID 602274 | hit rate 0.044% among 360,000 | ATPlite luminescence; 100% = ROCK inhibitor wells, 0% = DMSO; in the data active = survival enhancement above about 18%;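 also: cells exposed to compounds for 16 hours before the ATP read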
FLuc inh counter = Photinus pyralis luciferase inhibition counter-screen. P08659. AID 1006. inhibition, % at 10 µM. hit rate 1.5% among 200,000. ATPLite firefly luciferase biochemical luminescence, 10 min;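 active = inhibition above about 50% when tested at 10 µM, limit read from the data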
Target sequence (P08659 whole entry, looked up): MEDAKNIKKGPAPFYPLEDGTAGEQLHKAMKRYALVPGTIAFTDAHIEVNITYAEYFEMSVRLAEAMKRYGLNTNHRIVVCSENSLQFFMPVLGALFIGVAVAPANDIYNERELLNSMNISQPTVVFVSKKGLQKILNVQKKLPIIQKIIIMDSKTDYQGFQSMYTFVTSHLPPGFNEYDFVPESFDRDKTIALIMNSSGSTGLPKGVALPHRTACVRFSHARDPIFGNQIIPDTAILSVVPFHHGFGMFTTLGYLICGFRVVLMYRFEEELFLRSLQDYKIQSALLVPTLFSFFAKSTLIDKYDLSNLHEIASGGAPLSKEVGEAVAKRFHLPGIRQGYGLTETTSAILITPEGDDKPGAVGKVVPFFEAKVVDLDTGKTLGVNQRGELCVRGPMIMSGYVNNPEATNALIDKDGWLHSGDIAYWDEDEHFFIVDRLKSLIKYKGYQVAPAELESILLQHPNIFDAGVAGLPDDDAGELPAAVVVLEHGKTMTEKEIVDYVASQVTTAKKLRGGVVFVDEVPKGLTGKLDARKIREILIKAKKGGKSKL
MIN6 prolif = inducers of beta-cell replication in MIN6 cells; MIN6 cells proliferation, ATPlite luminescence, 48 h; cells starved in 0.2% serum; 100% = growth in 10% serum; proliferation, % at 10 µM; hit rate 0.29% among 330,000; AID 2380;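 active = compounds whose signal lies at least 3.5 SD above the mean of all wells on their plate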;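 also: 0% = DMSO-treated cells in low-serum medium and 100% = 10% serum control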
FLuc act counter = affects firefly luciferase, flagging false hits in luciferase stimulation screens. 200,000 tested, under 10 active. ATPlite luciferase biochemical, luminescence, 10 min; 0 = ATP-free wells, 1 = DMSO control. activation factor at 10 µM. P08659;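 active = luciferase activation factor, scaled between plate controls, of at least 2 with compound at 10 µM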
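Assay system: Luciferase/luciferin reagent mix; Medium: PBS as buffer for the ATP substrate; Dosing: test compounds dosed from 2 mM stocks in 100% DMSO; Times: 10 min, room temperature; Signal: luminescence from luciferase reaction; Read-out: luciferase activation; Controls: No-ATP low control, compound-free enzyme-plus-ATP high control.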
C8 TRAIL sens = caspase-8 TRAIL sensitization; hit rate 1% among 360,000; inhibition (viability loss, TRAIL sensitization), % at 10 µM; NB7+C8 cells + TRAIL, ATPlite viability luminescence;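 active = compounds causing at least 50% loss of cell viability in the single-dose screen, relative to plate controls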
PPC-1+TRAIL kill = compounds killing PPC-1 cancer cells with TRAIL present (potentiator screen, no TRAIL-free arm); cell killing (% activity), % at 4 µM or 5 µM; PPC-1 cells + TRAIL, ATPLite viability luminescence; hit rate 0.41% among 220,000; AID 1443;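 active = cell killing above 50% in the first pass at 4 µM, then a duplicate retest at 5 µM averaging 50% or more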;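 also: plate controls were cells with TRAIL plus DMSO for no effect and medium-only wells lacking cells for full effect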
Starred values were filed as active, the others as inactive; . = not tested or not shown; ! = a repeat was not active. The list is not random: actives were taken first. Their share in the collection is about 1.8%.

SMILES	hiPSC survival	FLuc inh counter	MIN6 prolif	FLuc act counter	C8 TRAIL sens	PPC-1+TRAIL kill
CCOc1ccc(CN(C)C(=O)[C@H](Cc2ccccc2)NC(=O)OCc2ccccc2)cc1OC	0	.	-1	.	51*	.
O=C(NN=Cc1ccc2c(c1)CCN2)c1cccs1	-3	.	.	.	50*	.
O=C(Nc1nnc(-c2ccc(Cl)cc2)o1)C1CCCCC1	0	.	-3	.	1	4
CCCn1c(=S)[nH]c2cc(C(=O)N(CCO)Cc3ccccc3)ccc2c1=O	0	.	-4	.	1	.
CC(=O)Nc1c(C(=O)O)ccc(C)c1OCc1ccccc1	14	.	.	.	-1	.
O=C(Nc1ccc2c(c1)OCCO2)c1c(F)cccc1F	-2	40	-3	0.6	2	18
O=C(N/N=C/c1ccc2c(c1)OCO2)c1ccc2c(c1)OCCO2	-2	80*	-4	0.2	34	26
O=C(O)C1CCCCC1C(=O)NCCCCc1ccccc1 (centres undefined)	-2	-6	-3	1.1	-4	12
C=CCNc1ncnc2c1ncn2C1OC(CO)C(O)C1O (centres undefined)	3	-3	-1	1	57*	11
CCN(CC)CCCOC(=O)C1(c2ccccc2)CCCC1	-2	-6	1	1.1	10	-11
Cc1cc(C(=O)Nc2ccc3c(c2)OCO3)cs1	-2	65*	-5	0.3	36	48
O=c1c2c(nc3cc(-c4ccc(F)cc4)[nH]n13)CCC2	-2	51*	0	0.5	26	34
COc1cccc(CSc2nc(N)cc(N)n2)c1	0	.	-2	.	-12	.
CCOC(=O)C1(C)CCCN(C(=O)CCc2ccccc2)C1 (centres undefined)	6	.	.	.	-8	.
COC(=O)c1ccccc1NC(=O)c1cc(-c2ccc(O)cc2)on1	2	-10	0	1.1	51*	-7
O=C(Nc1nc2ccc(F)cc2s1)C1=COCCO1	-1	.	-6	.	40	.
CC(/C=N/NC(=O)c1cccs1)=C\c1ccccc1	-2	76*	-5	0.2	58*	21
CSc1ccc(C(=O)C2CCCN(C(=O)c3ccc4c(c3)no[n+]4[O-])C2)cc1 (centres undefined)	0	.	-1	.	2	2
COc1ccc(/C=N/Nc2nc(Nc3ccccc3)nc(N3CCCC3)n2)cc1	-2	23	1	0.8	10	4
CCOC(=O)c1ccc(NC(=O)c2ccc(C)c(S(=O)(=O)N3CCOCC3)c2)cc1	0	-6	-2	1.1	70*	10
O=C(O)c1cccc(COc2ccccc2Cl)c1	-4	63*	-3	0.4	34	25
CCc1sc(C(=O)N2CCc3cc(OC)c(OC)cc3C2CC(=O)O)cc1C (centres undefined)	0	.	-2	.	3	.
CCOC(=O)C1CCCN(C(=O)c2cc(CN3C(=O)c4ccccc4C3=O)ccc2OC)C1 (centres undefined)	0	.	4	.	-8	.
CC1(C)N=C(N)N=C(N)N1c1ccc(OCC(=O)Nc2ccccc2)c(Cl)c1	-1	.	.	.	81*	.
CCOC(=O)Cc1c(C)nc2c(-c3ccccc3)cnn2c1C	-2	1	-4	1	-1	6
SMILES	hiPSC survival	FLuc inh counter	MIN6 prolif	FLuc act counter	C8 TRAIL sens	PPC-1+TRAIL kill
COc1ccc(C(CNC(=O)C2CCN(S(=O)(=O)c3ccc(F)cc3)CC2)N(C)C)cc1 (centres undefined)	1	.	-1	.	4	.
CCOC(=O)c1c(NC(=O)C(=O)N/N=C/c2ccccc2OC)sc2c1CCCCC2	-1	59*	0	0.4	-7	13
CC1CC(=O)Nc2ccccc2N1C(=O)CN1CCN(c2ccccc2)CC1 (centres undefined)	-1	-4	-1	1	-5	-10
Cc1ccc(OCC(=O)Nc2ccc3c(c2)OCO3)c(C)c1	-1	54*	-1	0.5	18	36
Cc1ccc(C(=O)Nc2cccc(C(F)(F)F)c2)cc1NC(=O)c1nccnc1N	2	.	1	.	54*!	-8
O=C(N/N=C/c1ccc2c(c1)OCO2)c1ccc2ccccc2n1	-5	67*	0	0.3	46	19
Cc1cc(O)ccc1Nc1nc(-c2cccs2)cs1	-2	78*	-5	0.2	2	4
N/C(CCS(=O)(=O)c1ccc(Cl)cc1)=N\OC(=O)c1ccccc1C(F)(F)F	1	.	-2	.	55*	31
C/C(=N\Nc1nncc2ccccc12)c1cccc(OC(F)F)c1	-1	.	0	.	81*	.
CC(C)C(NC(=O)c1ccc(F)cc1)C(=O)N1CCC1 (centres undefined)	5	.	-3	.	-2	.
O=C(COC(=O)c1ccccc1)Nc1ncc([N+](=O)[O-])s1	3	.	0	.	5	.
COc1ccc(-c2c(C(C)=O)c(C)nc3sc4c(c23)NC(c2ccccc2)NC4=O)cc1 (centres undefined)	3	-5	-1	1	-15	-4
COc1ccc(NC(=O)N2CCc3ccccc32)cc1	-5	85*	-3	0.2	56*	14
Nc1ccccc1C(=O)NN=Cc1cccc([N+](=O)[O-])c1	-1	.	.	.	59*	.
O=C(NCc1ccccc1)c1nc(S(=O)(=O)Cc2ccccc2)ncc1Cl	0	.	-8	.	32	.
O=C(Nc1ccc2nc(-c3cccs3)[nH]c2c1)c1ccco1	-1	62*	0	0.4	48	11
Cc1ccccc1C(=O)O/N=C(\N)c1ccncc1	-1	69*	-4	0.3	52*	13
COc1ccc(C(=O)O/N=C(\N)Cc2ccc(Cl)cc2)cc1OC	-3	-5	-3	1.1	94*	6
CCN(C(=O)CSc1ccccn1)C1CCCCC1	4	.	0	.	-30	.
COc1cccc(-c2csc(NC3OC(=O)c4c3ccc(OC)c4OC)n2)c1 (centres undefined)	0	.	-1	.	-14	11
O=C(C(Cc1ccccc1)n1cccc1)N1CCN(c2cccc(Cl)c2)CC1 (centres undefined)	-1	-4	-6	1	-1	8
O=S(=O)(c1cccc2nsnc12)N1CCNCC1	3	.	-3	.	-10	.
CCOC(=O)c1sc(=S)n(-c2ccc(OC)cc2)c1C	0	.	-3	.	16	12
COCCNC(=O)C1(C)CCCN(Cc2ccc(Cl)c(Cl)c2)C1 (centres undefined)	2	.	.	.	-8	.
O=C(O)c1ccc(N/N=C/c2ccc3c(c2)OCO3)cc1	0	61*	-2	0.4	31	4

From PubChem BioAssay
